Laboratory results taken from ChEMBL document CHEMBL3085698, “Bioactive lignans from the trunk of Abies holophylla” (J Nat Prod, 2013).

Assays:
[1] = Antineuroinflammatory activity in mouse BV2 cells assessed as inhibition of LPS-induced NO production incubated 30 mins prior to LPS-challenge measured after 24 hrs by Griess assay; assay type: functional, cell-based; conditions: BV-2
In short: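 BV-2 microglia grown in DMEM with 5% FBS and 1% penicillin-streptomycin, plated at 3 × 10^4 cells/well and left 24 h. Compounds added 30 min before 100 ng/mL LPS for 24 h. Supernatant nitrite measured by Griess reagent (1% sulphanilamide, 0.1% naphthylethylenediamine in 5% phosphoric acid), read at 540 nm after 10 min against a sodium nitrite standard. L-NMMA as positive control. IC50 reported.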

C6 = test: Induction of NGF secretion in rat C6 cells at 10 uM after 24 hrs by ELISA relative to control; assay type: functional
In short: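 Rat C6 glioma cells kept in DMEM with 10% FBS and 1% penicillin-streptomycin under 5% CO2, seeded at 1 × 10^5 cells/well. After 24 h, medium switched to DMEM with 2% FBS containing compound for one day. NGF released into the supernatant quantified by ELISA; viability checked by MTT. 6-Shogaol as positive control.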

[2] = Cytotoxicity against LPS-stimulated mouse BV2 cells assessed as cell viability by MTT assay relative to control; assay type: cell-based; conditions: bv-2
In short: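 MTT viability read in the same BV-2 setup: cells at 3 × 10^4 cells/well in DMEM with 5% FBS, compound pretreatment for 30 min, then 100 ng/mL LPS stimulation for 24 h.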

Row | IC50 [1] | Structure (SMILES) | Activity (C6) | Activity [2]
1 | 31 µM | COc1cc(CCCO)ccc1O[C@@H](CO)Cc1ccc(O[C@@H]2OC[C@@H](O)[C@H](O)[C@H]2O)c(OC)c1 | 169% | Non-toxic
2 |  | COc1cc(C[C@H]2[C@@H](OC)OC[C@@H]2[C@H](O)c2ccc(O)c(OC)c2)ccc1O | 165% | 
3 |  | COc1cc([C@@H]2Oc3c(OC)cc(CCCO)cc3[C@H]2CO)ccc1O[C@@H]1O[C@@H](C)[C@H](O)[C@@H](OC)[C@H]1O | 159% | 
4 | 36.4 µM | COc1cc(C[C@H]2[C@H](OC)OC[C@@H]2[C@H](O)c2ccc(O)c(OC)c2)ccc1O |  | Non-toxic
5 | 32.9 µM | COc1cc([C@@H]2Oc3c(O)cc(CCCO)cc3[C@H]2CO)ccc1O[C@@H]1O[C@@H](C)[C@H](O)[C@@H](OC)[C@H]1O (relative stereo) |  | Non-toxic
6 |  | CCCCC/C=C/C(=O)CCc1ccc(O)c(OC)c1 [SHOGAOL] | 129% | 

Row | Structure (SMILES) | IC50 [1] | Activity (C6) | Activity [2]
7 | COc1cc([C@H]2c3cc(O)c(OC)cc3C[C@H]3C(=O)OC[C@H]23)ccc1O [ALPHA-CONIDENDRIN] | 28.5 µM |  | Non-toxic
